Laboratory results as given in ChEMBL document CHEMBL1126327, “Synthesis and antihypertensive activity of 3-[(substituted-carbonyl)amino]-2H-1-benzopyrans” (1992).

Experiments:
Type in all cases: functional
Rattus norvegicus [1] = assay: Compound was evaluated for oral antihypertensive activity in spontaneously hypertensive rats at a dose of 0.1 mg/kg (po)
Outline: (§1)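 Conscious spontaneously hypertensive rats (Okamoto-derived, 14-24 weeks old; systolic pressure >180 mmHg counted as hypertensive) dosed by oral needle into the esophagus as a solution or suspension in 1% w/v methylcellulose. Systolic pressure was taken by tail-cuff, each reading the mean of at least five recordings, before dosing and at intervals up to 6 h. The maximum fall was recorded.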

Rattus norvegicus [2] = assay: Oral antihypertensive activity in spontaneously hypertensive rats at a dose of 0.3 mg/kg (po); outline: as §1
Rattus norvegicus [3] = assay: Compound was evaluated for oral antihypertensive activity in spontaneously hypertensive rats at a dose of 1.0 mg/kg (po); outline: as §1
Rattus norvegicus [4] = assay: Oral antihypertensive activity in spontaneously hypertensive rats at a dose of 10 mg/kg (po); outline: as §1
Rattus norvegicus [5] = assay: Oral antihypertensive activity in spontaneously hypertensive rats at a dose of 3 mg/kg (po); outline: as §1
Rattus norvegicus [6] = assay: Oral antihypertensive activity in spontaneously hypertensive rats at a dose of 1 mg/kg (po); outline: as §1
Rattus norvegicus [7] = assay: Compound was evaluated for oral antihypertensive activity in spontaneously hypertensive rats at a dose of 1 mg/Kg (po); outline: as §1
Rattus norvegicus [8] = assay: Compound was evaluated for oral antihypertensive activity in spontaneously hypertensive rats at a dose of 10 mg/Kg (po); outline: as §1
Rattus norvegicus [9] = assay: Compound was evaluated for oral antihypertensive activity in spontaneously hypertensive rats at a dose of 3 mg/Kg (po); outline: as §1

Row | SMILES | Max fall in blood pressure (Rattus norvegicus [2]) [%] | Max fall in blood pressure (Rattus norvegicus [5]) [%] | Max fall in blood pressure (Rattus norvegicus [6]) [%] | other results
1 | CC(C)(C)NC(=O)N[C@@H]1C(O)c2cc(C#N)ccc2OC1(C)C (some centres not stated) | -40 | – | – | Max fall in blood pressure (Rattus norvegicus [1]): -19%; Max fall in blood pressure (Rattus norvegicus [3]): -63%
2 | CC1(C)Oc2ccc(C#N)cc2C(O)[C@H]1N1CCCCC1=O (some centres not stated) | – | -20 | – | Max fall in blood pressure (Rattus norvegicus [4]): -16%
3 | CC1(C)Oc2ccc(C#N)cc2C(O)[C@H]1NC(=O)NC1CCCCC1 (some centres not stated) | – | -14 | – | –
4 | CC1(C)Oc2ccc(C#N)cc2C(O)[C@H]1NC(=O)c1ccccn1 (some centres not stated) | – | -15 | -18 | –
5 | COC1c2cc(C#N)ccc2OC(C)(C)[C@@H]1NC(=O)OC(C)(C)C (some centres not stated) | – | -39 | – | –
6 | CC(C)NC(=O)N[C@@H]1C(O)c2cc(C#N)ccc2OC1(C)C (some centres not stated) | -22 | – | -26 | –
7 | CC1(C)Oc2ccc(C#N)cc2C(O)[C@H]1NC(=O)C1CCCCC1 (some centres not stated) | – | -9 | -11 | –
8 | CCNC(=O)N[C@@H]1C(O)c2cc(C#N)ccc2OC1(C)C (some centres not stated) | – | -18 | -13 | –
9 | CNC(=O)N[C@@H]1C(O)c2cc(C#N)ccc2OC1(C)C (some centres not stated) | – | -8 | – | Max fall in blood pressure (Rattus norvegicus [4]): -24%
10 | CN(C)C(=O)N[C@@H]1C(O)c2cc(C#N)ccc2OC1(C)C (some centres not stated) | – | -27 | – | –
11 | CC(C)(C)CC(=O)N[C@@H]1C(O)c2cc(C#N)ccc2OC1(C)C (some centres not stated) | – | -27 | -9 | –
12 | CC1(C)Oc2ccc(C#N)cc2C(O)[C@H]1NC(=O)c1ccc(F)c(F)c1 (some centres not stated) | – | -37 | -6 | –
13 | CC(C)/N=C(\S)N[C@@H]1C(O)c2cc(C#N)ccc2OC1(C)C (some centres not stated) | -49 | – | – | –
14 | CC(C)(C)OC(=O)N[C@@H]1C(O)c2cc(C#N)ccc2OC1(C)C (some centres not stated) | – | – | – | Max fall in blood pressure (Rattus norvegicus [7]): -14%; Max fall in blood pressure (Rattus norvegicus [8]): -49%; Max fall in blood pressure (Rattus norvegicus [9]): -30%
15 | CC(C)(C)NC(=O)N[C@@H]1C(O)c2cc(C(F)(F)F)ccc2OC1(C)C (some centres not stated) | – | – | -31 | –
16 | CC(C)(C)C(=O)N[C@@H]1C(O)c2cc(C#N)ccc2OC1(C)C (some centres not stated) | -30 | – | -36 | –
17 | CCCNC(=O)N[C@@H]1C(O)c2cc(C#N)ccc2OC1(C)C (some centres not stated) | – | -32 | -10 | –
18 | CC1(C)Oc2ccc(C#N)cc2C(O)[C@H]1NC(=O)c1ccc(F)cc1 (some centres not stated) | – | -42 | -22 | –
19 | CC(C)(C)OC(=O)N[C@@H]1Cc2cc(C#N)ccc2OC1(C)C | – | -26 | – | Max fall in blood pressure (Rattus norvegicus [4]): -30%
20 | CC1(C)Oc2ccc(C#N)cc2C(O)[C@H]1NC(=O)c1ccccc1 (some centres not stated) | – | -20 | – | –
21 | CC(C)(C)OC(=O)N[C@@H]1C(N)c2cc(C#N)ccc2OC1(C)C (some centres not stated) | – | – | – | Max fall in blood pressure (Rattus norvegicus [4]): -25%
22 | CC(C)(C)NC(=O)N[C@@H]1Cc2cc(C#N)ccc2OC1(C)C | -27 | – | – | –
23 | CC(C)C(=O)N[C@@H]1C(O)c2cc(C#N)ccc2OC1(C)C (some centres not stated) | -39 | – | – | Max fall in blood pressure (Rattus norvegicus [1]): -22%
24 | CC(=O)N[C@@H]1C(O)c2cc(C#N)ccc2OC1(C)C (some centres not stated) | – | -14 | – | Max fall in blood pressure (Rattus norvegicus [4]): -32%
25 | CC(C)(C)NC(=O)N[C@@H]1C(O)c2cc(Cl)ccc2OC1(C)C (some centres not stated) | -16 | -34 | – | –
26 | CC1(C)Oc2ccc(C#N)cc2C(N2CCCC2=O)C1O (configuration not stated) [CROMAKALIM] | -39 | – | -47 | Max fall in blood pressure (Rattus norvegicus [1]): -13%
